# Results reported in ChEMBL document CHEMBL1629540 (J Med Chem, 2010).
# How the values were obtained:
# Glutamate receptor 2 [1] = target: T1, Glutamate receptor 2 (Rattus norvegicus, UniProt P19491); experiment: Agonist activity at rat recombinant GluA2(Q)i expressed in Xenopus laevis oocytes by two-electrode voltage clamp assay; type: functional, cell-based, Oocyte
# Summary of the method: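 Homomeric rat GluA2(Q) flip receptors expressed in Xenopus laevis oocytes and recorded by two-electrode voltage clamp. Agonist-evoked currents were normalised to the maximum response in each oocyte. EC50 was obtained by fitting the concentration-response data to a logistic equation giving Imax and the Hill coefficient.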
# Glutamate NMDA receptor = experiment: Displacement of [3H]CGP39653 from NMDA receptor in rat brain membrane; type: cell membranes
# Glutamate receptor 3 [2] = target: T2, Glutamate receptor 3 (Rattus norvegicus, UniProt P19492); experiment: Displacement of [3H[AMPA from rat recombinant GluA3o expressed in […] cells; type: cell-based
# T2 sequence (P19492 whole entry): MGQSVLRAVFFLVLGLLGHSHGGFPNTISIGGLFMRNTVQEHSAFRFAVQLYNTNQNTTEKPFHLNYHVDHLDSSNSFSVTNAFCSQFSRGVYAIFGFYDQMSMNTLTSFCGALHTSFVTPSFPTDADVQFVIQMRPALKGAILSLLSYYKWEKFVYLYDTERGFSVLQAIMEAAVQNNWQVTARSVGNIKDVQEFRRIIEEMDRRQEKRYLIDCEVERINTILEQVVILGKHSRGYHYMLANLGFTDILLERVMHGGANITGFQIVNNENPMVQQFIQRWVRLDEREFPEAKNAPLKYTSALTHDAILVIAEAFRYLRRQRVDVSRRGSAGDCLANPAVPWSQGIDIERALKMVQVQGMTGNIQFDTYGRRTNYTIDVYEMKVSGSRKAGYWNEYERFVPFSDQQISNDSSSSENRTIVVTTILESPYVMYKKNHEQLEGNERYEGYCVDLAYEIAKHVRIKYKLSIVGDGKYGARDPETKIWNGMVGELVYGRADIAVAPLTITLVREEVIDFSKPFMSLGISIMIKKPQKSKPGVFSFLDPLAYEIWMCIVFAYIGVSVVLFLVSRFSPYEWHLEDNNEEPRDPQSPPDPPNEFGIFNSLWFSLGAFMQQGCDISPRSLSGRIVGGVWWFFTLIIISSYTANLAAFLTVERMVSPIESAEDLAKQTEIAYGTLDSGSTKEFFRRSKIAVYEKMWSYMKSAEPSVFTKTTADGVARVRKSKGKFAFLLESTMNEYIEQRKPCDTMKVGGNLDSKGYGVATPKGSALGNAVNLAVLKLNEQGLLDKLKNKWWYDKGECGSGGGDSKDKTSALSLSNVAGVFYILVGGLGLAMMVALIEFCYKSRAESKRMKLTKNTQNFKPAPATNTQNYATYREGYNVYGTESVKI
# Summary of the method: (§1)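 Competition binding to membranes from Sf9 cells infected with recombinant baculovirus encoding rat flop GluA subunits. Radioligand 2-5 nM (RS)-[3H]AMPA, 12-16 ligand concentrations. At least three experiments, each in triplicate, reported as Ki mean ± SEM.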
# [3] = Displacement of [3H]KA from kainate receptor in rat brain membrane; type: cell membranes
# Summary of the method: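 Rat cortical synaptosomal membranes, competition with 5 nM [3H]KA (58.0 Ci/mmol). IC50 given as the antilog of the mean log value from three individual experiments.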
# Glutamate receptor 1 [4] = target: T3, Glutamate receptor 1 (Rattus norvegicus, UniProt P19490); experiment: Displacement of [3H[AMPA from rat recombinant GluA1o expressed in […] cells; type: cell-based; summary of the method: as §1
# [5] = target: Glutamate receptor ionotropic, kainate 2 (Rattus norvegicus, UniProt P42260); experiment: Displacement of [3H[SYM2081 from rat recombinant GluK2(VCR)a expressed in […] cells; type: cell-based
# Glutamate receptor ionotropic, kainate 2, sequence (P42260 whole entry): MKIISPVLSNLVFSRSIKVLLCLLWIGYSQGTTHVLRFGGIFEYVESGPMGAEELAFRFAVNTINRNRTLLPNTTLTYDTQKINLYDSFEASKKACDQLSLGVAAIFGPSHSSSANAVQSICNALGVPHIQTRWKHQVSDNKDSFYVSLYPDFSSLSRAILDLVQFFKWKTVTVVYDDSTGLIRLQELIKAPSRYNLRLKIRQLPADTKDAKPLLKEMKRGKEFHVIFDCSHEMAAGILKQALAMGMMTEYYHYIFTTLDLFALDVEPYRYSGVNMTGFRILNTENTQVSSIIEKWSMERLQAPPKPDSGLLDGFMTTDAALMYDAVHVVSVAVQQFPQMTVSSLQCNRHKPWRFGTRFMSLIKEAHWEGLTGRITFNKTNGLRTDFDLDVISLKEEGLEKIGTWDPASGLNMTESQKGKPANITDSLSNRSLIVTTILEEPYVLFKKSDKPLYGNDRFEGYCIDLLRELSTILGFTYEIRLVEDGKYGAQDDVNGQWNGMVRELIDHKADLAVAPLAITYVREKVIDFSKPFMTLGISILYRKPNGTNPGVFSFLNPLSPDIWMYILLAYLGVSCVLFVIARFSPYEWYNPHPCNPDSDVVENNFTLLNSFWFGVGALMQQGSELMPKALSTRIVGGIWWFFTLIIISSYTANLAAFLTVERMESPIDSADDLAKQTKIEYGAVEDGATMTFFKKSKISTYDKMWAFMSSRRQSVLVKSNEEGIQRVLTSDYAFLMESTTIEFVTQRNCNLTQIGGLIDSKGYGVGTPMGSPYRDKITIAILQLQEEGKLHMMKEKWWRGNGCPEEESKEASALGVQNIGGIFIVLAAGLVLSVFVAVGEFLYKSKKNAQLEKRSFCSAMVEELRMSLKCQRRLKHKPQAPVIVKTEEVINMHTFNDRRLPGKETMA
# Summary of the method: (§2)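 Competition binding to membranes from Sf9 cells infected with recombinant baculovirus encoding rat GluK subunits. Radioligand 1-5 nM [3H]SYM2081 (47.9 Ci/mmol), 12-16 ligand concentrations. At least three experiments, each in triplicate, reported as Ki mean ± SEM.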
# [6] = Displacement of [3H]AMPA from AMPA receptor in rat brain membrane; type: cell membranes
# Summary of the method: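 Rat cortical synaptosomal membranes, competition with 5 nM [3H]AMPA (55.5 Ci/mmol). IC50 given as the antilog of the mean log value from three individual experiments.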
# Glutamate receptor 4 [7] = target: T4, Glutamate receptor 4 (Rattus norvegicus, UniProt P19493); experiment: Displacement of [3H[AMPA from rat recombinant GluA4o expressed in […] cells; type: cell-based; summary of the method: as §1
# [8] = target: Glutamate receptor ionotropic, kainate 1 (Rattus norvegicus, UniProt P22756); experiment: Displacement of [3H[SYM2081 from rat recombinant GluK1(Q)1b expressed in […] cells; type: cell-based
# Glutamate receptor ionotropic, kainate 1, sequence (P22756 whole entry): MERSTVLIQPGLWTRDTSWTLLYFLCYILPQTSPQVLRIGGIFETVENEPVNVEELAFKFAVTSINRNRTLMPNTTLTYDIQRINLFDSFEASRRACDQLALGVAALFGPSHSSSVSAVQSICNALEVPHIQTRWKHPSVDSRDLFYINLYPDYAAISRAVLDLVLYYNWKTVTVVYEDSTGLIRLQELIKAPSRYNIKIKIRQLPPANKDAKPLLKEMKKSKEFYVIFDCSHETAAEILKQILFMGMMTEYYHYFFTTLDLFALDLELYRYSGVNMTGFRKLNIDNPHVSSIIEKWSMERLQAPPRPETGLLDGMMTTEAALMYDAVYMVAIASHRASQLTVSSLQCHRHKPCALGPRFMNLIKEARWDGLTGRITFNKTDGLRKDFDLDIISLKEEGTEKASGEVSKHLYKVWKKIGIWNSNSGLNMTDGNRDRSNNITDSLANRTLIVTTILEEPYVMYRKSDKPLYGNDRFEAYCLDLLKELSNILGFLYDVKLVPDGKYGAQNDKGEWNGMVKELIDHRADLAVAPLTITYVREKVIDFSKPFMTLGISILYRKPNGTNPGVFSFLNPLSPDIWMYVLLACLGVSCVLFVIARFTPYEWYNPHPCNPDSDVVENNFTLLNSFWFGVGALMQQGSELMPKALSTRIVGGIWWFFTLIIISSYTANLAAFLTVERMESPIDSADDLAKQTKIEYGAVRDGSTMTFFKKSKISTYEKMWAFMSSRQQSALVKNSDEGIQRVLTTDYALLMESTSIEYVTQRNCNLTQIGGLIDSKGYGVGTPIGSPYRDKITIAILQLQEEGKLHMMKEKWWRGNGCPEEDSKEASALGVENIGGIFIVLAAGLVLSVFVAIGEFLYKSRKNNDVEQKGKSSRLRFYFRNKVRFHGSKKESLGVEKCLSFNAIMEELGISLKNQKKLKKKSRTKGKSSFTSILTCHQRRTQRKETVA
# Glutamate receptor 1 [9] = target: T3, Glutamate receptor 1; experiment: Agonist activity at rat recombinant GluA1i expressed in Xenopus laevis oocytes by two-electrode voltage clamp assay; type: functional, cell-based, Oocyte
# Summary of the method: (§3)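 Rat homomeric flip-isoform GluA subunits expressed in Xenopus laevis oocytes, measured by two-electrode voltage clamp. Highest concentration tested 3 mM. Responses normalized to the maximum response in each oocyte. Three to five experiments per receptor, each in duplicate. EC50 obtained by fitting I = Imax/(1 + (10^logEC50/10^log[A])^nH), giving Imax and Hill coefficient.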
# Glutamate receptor 2 [10] = target: Glutamate receptor 2 (Homo sapiens, UniProt P42262); experiment: Displacement of [3H]AMPA from GluA2-S1S2 receptor
# Glutamate receptor 2 (Homo sapiens, UniProt P42262), sequence (P42262 whole entry): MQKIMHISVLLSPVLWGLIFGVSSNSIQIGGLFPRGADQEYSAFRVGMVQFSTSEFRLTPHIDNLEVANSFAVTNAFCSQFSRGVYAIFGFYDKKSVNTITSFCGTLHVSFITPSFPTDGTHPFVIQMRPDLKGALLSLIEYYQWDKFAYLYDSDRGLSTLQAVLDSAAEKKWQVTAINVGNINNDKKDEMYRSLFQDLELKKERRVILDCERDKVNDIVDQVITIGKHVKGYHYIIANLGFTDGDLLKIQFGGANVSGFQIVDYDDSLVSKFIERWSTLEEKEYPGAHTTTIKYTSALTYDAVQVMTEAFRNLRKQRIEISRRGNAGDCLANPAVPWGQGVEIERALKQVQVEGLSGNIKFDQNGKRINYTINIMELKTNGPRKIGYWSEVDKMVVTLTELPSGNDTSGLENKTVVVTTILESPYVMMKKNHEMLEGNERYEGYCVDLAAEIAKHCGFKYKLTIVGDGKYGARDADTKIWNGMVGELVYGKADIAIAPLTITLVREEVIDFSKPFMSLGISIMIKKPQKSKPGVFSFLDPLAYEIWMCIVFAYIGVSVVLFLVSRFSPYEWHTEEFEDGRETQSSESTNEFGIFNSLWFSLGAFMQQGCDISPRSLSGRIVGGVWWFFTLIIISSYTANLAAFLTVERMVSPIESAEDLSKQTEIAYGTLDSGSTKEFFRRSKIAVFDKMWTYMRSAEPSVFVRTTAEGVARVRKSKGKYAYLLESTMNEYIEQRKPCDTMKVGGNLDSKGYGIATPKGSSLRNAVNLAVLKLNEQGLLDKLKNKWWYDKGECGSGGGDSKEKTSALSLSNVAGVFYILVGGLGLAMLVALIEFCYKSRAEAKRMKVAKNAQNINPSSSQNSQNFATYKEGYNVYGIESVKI
# [11] = target: Glutamate receptor ionotropic, kainate 3 (Rattus norvegicus, UniProt P42264); experiment: Displacement of [3H[SYM2081 from rat recombinant GluK3a expressed in […] cells; type: cell-based; summary of the method: as §2
# Glutamate receptor ionotropic, kainate 3, sequence (P42264 whole entry): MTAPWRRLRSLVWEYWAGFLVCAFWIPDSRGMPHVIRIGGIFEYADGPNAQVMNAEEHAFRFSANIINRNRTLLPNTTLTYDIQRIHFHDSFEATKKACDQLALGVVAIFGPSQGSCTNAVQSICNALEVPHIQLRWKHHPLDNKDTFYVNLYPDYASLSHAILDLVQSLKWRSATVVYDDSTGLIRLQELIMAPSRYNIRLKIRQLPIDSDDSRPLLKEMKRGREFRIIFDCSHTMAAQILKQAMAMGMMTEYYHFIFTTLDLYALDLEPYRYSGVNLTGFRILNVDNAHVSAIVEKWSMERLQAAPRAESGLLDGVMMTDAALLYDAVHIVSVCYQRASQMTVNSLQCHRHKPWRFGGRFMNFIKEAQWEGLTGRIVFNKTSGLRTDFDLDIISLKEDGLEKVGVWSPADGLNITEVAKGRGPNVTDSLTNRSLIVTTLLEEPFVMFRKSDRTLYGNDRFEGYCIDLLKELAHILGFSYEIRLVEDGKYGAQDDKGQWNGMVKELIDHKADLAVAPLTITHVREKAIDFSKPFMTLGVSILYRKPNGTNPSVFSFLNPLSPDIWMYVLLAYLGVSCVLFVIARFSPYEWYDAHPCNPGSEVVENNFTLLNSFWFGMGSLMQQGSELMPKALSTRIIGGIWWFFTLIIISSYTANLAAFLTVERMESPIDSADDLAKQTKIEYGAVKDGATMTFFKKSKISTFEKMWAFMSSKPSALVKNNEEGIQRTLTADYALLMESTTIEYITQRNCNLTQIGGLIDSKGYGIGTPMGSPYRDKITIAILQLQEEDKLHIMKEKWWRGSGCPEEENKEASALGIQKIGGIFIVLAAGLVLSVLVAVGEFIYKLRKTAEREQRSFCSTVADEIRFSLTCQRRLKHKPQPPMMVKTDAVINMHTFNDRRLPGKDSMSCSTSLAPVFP
# Glutamate receptor 4 [12] = target: T4, Glutamate receptor 4; experiment: Agonist activity at rat recombinant GluA4i expressed in Xenopus laevis oocytes by two-electrode voltage clamp assay; type: functional, cell-based, Oocyte; summary of the method: as §3
# Glutamate receptor 3 [13] = target: T2, Glutamate receptor 3; experiment: Agonist activity at rat recombinant GluA3i expressed in Xenopus laevis oocytes by two-electrode voltage clamp assay; type: functional, cell-based, Oocyte; summary of the method: as §3
# Glutamate receptor 2 [14] = target: T1, Glutamate receptor 2; experiment: Displacement of [3H[AMPA from rat recombinant GluA2(R)o expressed in […] cells; type: cell-based
# T1 sequence (P19491 whole entry): as the sequence (P42262 whole entry) above, with M191T, T291A, R764G, A852P counted along it
Compound,EC50 (Glutamate receptor 2 [1]),Ki (Glutamate NMDA receptor),Ki (Glutamate receptor 3 [2]),IC50 [3],Ki (Glutamate receptor 1 [4]),Ki [5],IC50 [6],Ki (Glutamate receptor 4 [7]),Ki [8],EC50 (Glutamate receptor 1 [9]),Ki (Glutamate receptor 2 [10]),Ki [11],EC50 (Glutamate receptor 4 [12]),EC50 (Glutamate receptor 3 [13]),Ki (Glutamate receptor 2 [14])
O=C(O)[C@H]1Cc2c(O)noc2CN1,22.3 µM,> 100 µM,0.84 µM,> 100 µM,0.36 µM,> 100 µM,0.47 µM,0.64 µM,10.1 µM,–,–,–,–,–,–
O=C(O)C1NCCc2c1o[nH]c2=O (racemic),34.6 µM,> 100 µM,4.52 µM,> 100 µM,0.18 µM,> 100 µM,0.37 µM,13.5 µM,4.48 µM,82.8 µM,0.108 µM,29.8 µM,> 1000 µM,637 µM,–
O=C(O)C1Cc2c(O)noc2CN1 (racemic),–,–,–,–,–,–,–,–,–,–,0.494 µM,54 µM,–,–,–
NC(Cc1onc(O)c1Cl)C(=O)O (racemic),–,18 µM,27.5 µM,> 100 µM,0.13 µM,> 100 µM,0.22 µM,11.9 µM,6.8 µM,4.7 µM,–,90.5 µM,–,–,0.37 µM
Cc1onc(O)c1C[C@H](N)C(=O)O [(S)-AMPA],–,–,–,–,–,> 1000 µM,–,–,–,–,–,42.7 µM,–,–,–
N[C@H](C(=O)O)c1cc(O)no1 [IBOTENIC ACID],–,–,> 100 µM,22 µM,> 100 µM,3.23 µM,> 100 µM,> 100 µM,2.43 µM,–,–,1.74 µM,–,–,> 100 µM
